Measurements as given in ChEMBL document CHEMBL2021811, “The discovery of potent and selective pyridopyrimidin-7-one based inhibitors of B-RafV600E kinase” (Bioorg Med Chem Lett, 2012).
Active and inactive are the calls of the source. The calls are words filed in the database; no cut-off is given here.

Experiments:
[1] = molecular target: T1, Serine/threonine-protein kinase B-raf (Homo sapiens, UniProt P15056, V600E); experiment: Inhibition of full-length B-Raf V600E mutant in human MALME-3M cells assessed as reduction in basal ERK1/2 phosphorylation incubated for 1 hr; format: cell-based
[2] = molecular target: T1, Serine/threonine-protein kinase B-raf; experiment: Inhibition of full-length B-Raf V600E mutant assessed as reduction in incorporation of radiolabeled phosphate from [gamma-33P]ATP into FSBA-modified wild-type MEK.
[3] = molecular target: Proto-oncogene tyrosine-protein kinase Src (Homo sapiens) (UniProt P12931); experiment: Inhibition of SRC at 1 uM
[4] = molecular target: Tyrosine-protein kinase Fgr (Homo sapiens) (UniProt P09769); experiment: Inhibition of FGR at 1 uM
[5] = molecular target: Tyrosine-protein kinase Lck (Homo sapiens) (UniProt P06239); experiment: Inhibition of LCK at 1 uM
[6] = molecular target: Tyrosine-protein kinase ABL1 (Homo sapiens) (UniProt P00519); experiment: Inhibition of ABL at 1 uM
[7] = molecular target: Vascular endothelial growth factor receptor 2 (Homo sapiens) (UniProt P35968); experiment: Inhibition of KDR at 1 uM
[8] = Oral bioavailability in mouse at 30 mg/kg; format: ADME, organism-based; settings: in vivo
[9] = AUC in mouse at 30 mg/kg, po; format: ADME, organism-based; parameters: dose 30 mg/kg, route oral; settings: plasma
[10] = Permeability across human Caco2 cells; format: ADME, cell-based; settings: Caco-2, read-out: permeability
In short: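 Caco-2 monolayer permeability is reported as a class: low <2 × 10^-6 cm/s, medium 2–8 × 10^-6 cm/s, high >8 × 10^-6 cm/s.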

[11] = Volume of distribution in mouse at 2.5 mg/kg, iv; format: ADME, organism-based; parameters: dose 2.5 mg/kg, route intravenous; settings: in vivo
In short: (§1)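 Mouse intravenous pharmacokinetics at 2.5 mg/kg. Observed clearance is reported in ml/min/kg and volume of distribution in l/kg.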

[12] = Clearance in mouse at 2.5 mg/kg, iv; format: ADME, organism-based; parameters: dose 2.5 mg/kg, route intravenous; settings: in vivo; in short: as §1
[13] = Antitumor activity against B-Raf V600E mutant expressing human LOX cells xenografted in mouse assessed as tumor growth inhibition at 30 mg/kg, QD from day 1 to day 4 measured on day 5; format: functional; settings: read-out: TGI
In short: (§2)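 Nude mice bearing established LOX (B-Raf V600E) xenografts were dosed at 30 mg/kg once daily on days 1–4, with vehicle controls at 10 ml/kg. Tumor volume was measured on days 1, 3, 5, 8 and 11.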

[14] = molecular target: RAF proto-oncogene serine/threonine-protein kinase (Homo sapiens) (UniProt P04049); experiment: Inhibition of human C-raf at 1 uM in presence of ATP at level equals to ~ Km of ATP
[15] = Antitumor activity against B-Raf V600E mutant expressing human LOX cells xenografted in mouse assessed as tumor growth inhibition at 30 mg/kg, QD from day 1 to day 4 measured on day 11; format: functional; settings: read-out: TGI; in short: as §2
[16] = molecular target: LIM domain kinase 1 (Homo sapiens) (UniProt P53667); experiment: Inhibition of human LIMK1 at 1 uM in presence of ATP at level equals to ~ Km of ATP
[17] = molecular target: Serine/threonine-protein kinase B-raf (Homo sapiens) (UniProt P15056); experiment: Inhibition of human B-raf at 1 uM in presence of ATP at level equals to ~ Km of ATP
[18] = Antitumor activity against B-Raf V600E mutant expressing human LOX cells xenografted in mouse assessed as tumor growth inhibition at 30 mg/kg, QD from day 1 to day 4 measured on day 8; format: functional; settings: read-out: TGI; in short: as §2

Tyrosine-protein kinase Lck (Homo sapiens), sequence (P06239 2-509 limits assumed): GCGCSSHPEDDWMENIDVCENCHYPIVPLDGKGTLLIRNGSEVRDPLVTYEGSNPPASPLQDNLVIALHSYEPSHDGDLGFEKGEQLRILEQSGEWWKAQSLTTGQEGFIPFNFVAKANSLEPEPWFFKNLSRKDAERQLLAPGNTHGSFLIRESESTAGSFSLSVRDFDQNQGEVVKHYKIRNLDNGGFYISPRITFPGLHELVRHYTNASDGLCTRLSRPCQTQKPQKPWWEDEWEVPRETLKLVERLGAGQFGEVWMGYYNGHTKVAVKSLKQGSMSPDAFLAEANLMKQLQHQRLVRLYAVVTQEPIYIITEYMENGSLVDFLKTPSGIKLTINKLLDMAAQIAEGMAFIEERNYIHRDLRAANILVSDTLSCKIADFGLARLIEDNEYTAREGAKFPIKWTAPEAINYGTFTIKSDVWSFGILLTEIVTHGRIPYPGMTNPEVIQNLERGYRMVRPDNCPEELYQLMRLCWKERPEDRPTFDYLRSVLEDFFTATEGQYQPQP
Tyrosine-protein kinase Fgr (Homo sapiens), sequence (P09769 2-529 limits assumed): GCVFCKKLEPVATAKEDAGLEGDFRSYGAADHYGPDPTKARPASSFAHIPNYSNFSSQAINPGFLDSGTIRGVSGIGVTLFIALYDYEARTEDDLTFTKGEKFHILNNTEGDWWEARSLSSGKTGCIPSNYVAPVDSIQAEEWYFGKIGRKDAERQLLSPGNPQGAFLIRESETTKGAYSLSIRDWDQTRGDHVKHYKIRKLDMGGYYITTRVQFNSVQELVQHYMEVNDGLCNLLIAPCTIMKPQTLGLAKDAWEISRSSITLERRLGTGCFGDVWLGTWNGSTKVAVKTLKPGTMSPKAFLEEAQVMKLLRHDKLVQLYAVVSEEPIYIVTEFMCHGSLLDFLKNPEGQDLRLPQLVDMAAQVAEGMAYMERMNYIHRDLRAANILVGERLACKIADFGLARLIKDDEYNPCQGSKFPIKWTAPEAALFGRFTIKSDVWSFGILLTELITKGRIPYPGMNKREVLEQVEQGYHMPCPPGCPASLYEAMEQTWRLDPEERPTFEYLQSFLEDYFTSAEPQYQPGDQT
Tyrosine-protein kinase ABL1 (Homo sapiens), sequence (P00519 whole entry): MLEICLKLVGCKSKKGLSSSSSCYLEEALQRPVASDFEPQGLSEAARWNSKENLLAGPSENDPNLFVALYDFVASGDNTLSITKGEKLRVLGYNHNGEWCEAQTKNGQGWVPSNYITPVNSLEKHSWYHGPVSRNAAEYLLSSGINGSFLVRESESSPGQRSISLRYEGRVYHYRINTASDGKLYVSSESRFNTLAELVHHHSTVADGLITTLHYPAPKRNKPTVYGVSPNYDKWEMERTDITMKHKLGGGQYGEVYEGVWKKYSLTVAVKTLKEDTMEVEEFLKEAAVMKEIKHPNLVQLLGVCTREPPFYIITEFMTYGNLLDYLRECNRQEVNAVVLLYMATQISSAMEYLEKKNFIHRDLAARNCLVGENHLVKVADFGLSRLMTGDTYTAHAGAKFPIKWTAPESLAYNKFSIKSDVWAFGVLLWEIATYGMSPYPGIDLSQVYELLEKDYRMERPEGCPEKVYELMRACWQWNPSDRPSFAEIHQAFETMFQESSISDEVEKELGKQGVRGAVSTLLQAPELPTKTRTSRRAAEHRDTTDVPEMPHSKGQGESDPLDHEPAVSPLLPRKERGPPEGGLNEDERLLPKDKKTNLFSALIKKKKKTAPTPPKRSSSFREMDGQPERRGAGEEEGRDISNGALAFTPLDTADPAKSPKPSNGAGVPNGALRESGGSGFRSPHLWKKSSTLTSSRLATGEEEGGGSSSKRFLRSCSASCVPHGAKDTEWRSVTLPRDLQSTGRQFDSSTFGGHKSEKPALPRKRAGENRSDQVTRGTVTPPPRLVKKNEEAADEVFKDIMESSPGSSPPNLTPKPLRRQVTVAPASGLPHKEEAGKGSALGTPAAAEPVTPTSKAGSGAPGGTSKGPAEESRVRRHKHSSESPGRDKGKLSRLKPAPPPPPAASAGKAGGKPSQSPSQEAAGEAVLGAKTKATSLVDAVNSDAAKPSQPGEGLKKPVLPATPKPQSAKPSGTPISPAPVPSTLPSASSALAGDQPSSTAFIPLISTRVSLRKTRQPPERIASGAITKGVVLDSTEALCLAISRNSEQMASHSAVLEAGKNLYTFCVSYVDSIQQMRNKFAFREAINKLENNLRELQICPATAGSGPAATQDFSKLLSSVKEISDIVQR
T1 sequence (P15056 2-766 V600E limits assumed): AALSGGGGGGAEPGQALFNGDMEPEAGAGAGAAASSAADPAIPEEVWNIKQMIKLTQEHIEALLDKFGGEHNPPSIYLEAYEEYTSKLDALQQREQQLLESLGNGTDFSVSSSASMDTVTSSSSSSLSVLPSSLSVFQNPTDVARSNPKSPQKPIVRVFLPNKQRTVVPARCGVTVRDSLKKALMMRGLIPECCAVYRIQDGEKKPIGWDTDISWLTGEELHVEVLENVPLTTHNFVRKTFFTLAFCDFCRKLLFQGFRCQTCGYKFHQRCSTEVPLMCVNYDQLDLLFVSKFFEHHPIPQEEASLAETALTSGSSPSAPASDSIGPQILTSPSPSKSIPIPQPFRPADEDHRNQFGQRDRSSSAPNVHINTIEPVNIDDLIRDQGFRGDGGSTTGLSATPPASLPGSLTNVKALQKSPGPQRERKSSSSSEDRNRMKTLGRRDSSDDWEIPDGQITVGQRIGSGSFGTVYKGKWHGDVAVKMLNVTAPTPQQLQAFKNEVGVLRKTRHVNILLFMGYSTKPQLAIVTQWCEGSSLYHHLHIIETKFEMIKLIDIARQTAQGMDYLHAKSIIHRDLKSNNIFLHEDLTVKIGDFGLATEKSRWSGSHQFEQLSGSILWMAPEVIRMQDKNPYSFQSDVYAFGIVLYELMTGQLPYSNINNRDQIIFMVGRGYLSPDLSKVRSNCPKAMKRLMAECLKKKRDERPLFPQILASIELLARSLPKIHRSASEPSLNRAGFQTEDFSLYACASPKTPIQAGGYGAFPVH
Vascular endothelial growth factor receptor 2 (Homo sapiens), sequence (P35968 whole entry): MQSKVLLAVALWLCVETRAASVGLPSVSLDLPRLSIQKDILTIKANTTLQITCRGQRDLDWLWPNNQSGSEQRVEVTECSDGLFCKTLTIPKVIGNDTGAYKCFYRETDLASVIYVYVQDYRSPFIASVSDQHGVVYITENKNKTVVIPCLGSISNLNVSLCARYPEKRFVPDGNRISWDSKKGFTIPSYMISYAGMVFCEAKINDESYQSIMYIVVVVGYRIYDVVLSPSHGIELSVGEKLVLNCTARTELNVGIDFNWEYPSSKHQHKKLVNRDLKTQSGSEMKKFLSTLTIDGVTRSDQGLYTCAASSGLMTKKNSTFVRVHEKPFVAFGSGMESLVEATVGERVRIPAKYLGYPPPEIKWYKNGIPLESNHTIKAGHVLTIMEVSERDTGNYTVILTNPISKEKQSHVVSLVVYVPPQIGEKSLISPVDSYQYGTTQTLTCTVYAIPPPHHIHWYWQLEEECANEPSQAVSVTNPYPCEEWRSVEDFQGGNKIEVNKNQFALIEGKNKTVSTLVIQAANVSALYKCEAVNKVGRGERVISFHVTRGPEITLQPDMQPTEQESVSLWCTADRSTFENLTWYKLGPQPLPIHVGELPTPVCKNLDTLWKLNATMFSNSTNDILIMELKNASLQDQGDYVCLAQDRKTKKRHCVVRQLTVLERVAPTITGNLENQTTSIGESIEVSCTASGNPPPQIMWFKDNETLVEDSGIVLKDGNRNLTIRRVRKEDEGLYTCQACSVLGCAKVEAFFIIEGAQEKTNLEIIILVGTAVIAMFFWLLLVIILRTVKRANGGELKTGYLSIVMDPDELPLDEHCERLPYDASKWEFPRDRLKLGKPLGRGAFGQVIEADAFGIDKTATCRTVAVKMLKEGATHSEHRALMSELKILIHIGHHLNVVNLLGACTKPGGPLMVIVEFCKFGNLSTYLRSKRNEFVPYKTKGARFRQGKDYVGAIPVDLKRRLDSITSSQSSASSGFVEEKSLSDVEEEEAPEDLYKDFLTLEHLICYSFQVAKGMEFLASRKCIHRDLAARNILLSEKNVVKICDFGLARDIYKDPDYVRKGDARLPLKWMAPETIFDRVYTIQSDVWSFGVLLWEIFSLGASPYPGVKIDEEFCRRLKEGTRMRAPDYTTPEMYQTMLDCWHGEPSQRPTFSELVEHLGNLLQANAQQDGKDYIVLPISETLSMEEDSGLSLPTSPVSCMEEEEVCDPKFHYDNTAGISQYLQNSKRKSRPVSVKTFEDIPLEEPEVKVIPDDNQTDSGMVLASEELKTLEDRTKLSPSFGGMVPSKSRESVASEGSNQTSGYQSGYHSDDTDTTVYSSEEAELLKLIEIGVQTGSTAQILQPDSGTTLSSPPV
Proto-oncogene tyrosine-protein kinase Src (Homo sapiens), sequence (P12931 2-536 limits assumed): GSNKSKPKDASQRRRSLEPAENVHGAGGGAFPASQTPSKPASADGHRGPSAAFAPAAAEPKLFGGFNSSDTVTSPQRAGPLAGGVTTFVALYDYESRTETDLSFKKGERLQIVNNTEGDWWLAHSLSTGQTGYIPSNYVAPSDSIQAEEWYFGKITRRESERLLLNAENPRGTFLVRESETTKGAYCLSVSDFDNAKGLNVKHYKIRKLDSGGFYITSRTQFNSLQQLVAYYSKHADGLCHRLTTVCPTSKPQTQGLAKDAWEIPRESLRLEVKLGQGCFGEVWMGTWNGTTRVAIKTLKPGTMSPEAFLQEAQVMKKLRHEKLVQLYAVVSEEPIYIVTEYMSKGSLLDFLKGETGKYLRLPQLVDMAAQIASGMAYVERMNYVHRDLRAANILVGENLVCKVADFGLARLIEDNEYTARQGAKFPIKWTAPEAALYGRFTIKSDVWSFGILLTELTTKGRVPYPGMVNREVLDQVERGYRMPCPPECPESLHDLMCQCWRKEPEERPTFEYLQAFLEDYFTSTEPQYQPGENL

Row | Compound | IC50 [1] | IC50 [2] | further results
1 | CCCS(=O)(=O)Nc1ccc(F)c(-c2cc3cnc(NC)nc3n(C)c2=O)c1F | 0.045 µM | 0.009 µM | –
2 | CCCS(=O)(=O)Nc1ccc(F)c(-c2cc3cnccc3cn2)c1F | 0.703 µM | 0.241 µM | –
3 | CCCS(=O)(=O)Nc1ccc(F)c(-c2ccc3nc(N)ncc3c2)c1F | 0.682 µM | 0.14 µM | –
4 | CCCS(=O)(=O)Nc1ccc(C)c(-c2ccc3nc(N)ncc3c2)c1 | > 10 µM | 0.128 µM | –
5 | CCCS(=O)(=O)Nc1ccc(F)c(-c2cc3cnc(Nc4ccccc4)nc3n(C)c2=O)c1F | 0.005 µM | 0.0005 µM | inhibition [3]: > 90%; inhibition [4]: > 90%; inhibition [5]: > 90%; inhibition [6]: > 90%; inhibition [7]: > 90%
6 | CCCS(=O)(=O)Nc1ccc(F)c(-c2cc3cnc(N)nc3n(C)c2=O)c1F | 0.093 µM | 0.01 µM | –
7 | CCCS(=O)(=O)Nc1ccc(F)c(-c2cc3cnc(NCCO)nc3n(C)c2=O)c1F | 0.031 µM | 0.006 µM | bioavailability [8]: 18%; AUC [9]: 1 µM·h; Papp [10]: > 80 nm/s; Vd [11]: 1 L/kg; clearance [12]: 4.44 L/h/kg
8 | CCCS(=O)(=O)Nc1ccc(F)c(-c2cc3cnc(NC4CCOCC4)nc3n(C)c2=O)c1F | 0.073 µM | 0.015 µM | –
9 | CCCS(=O)(=O)Nc1ccc(F)c(-c2ccc3ccncc3n2)c1F | – | 3.61 µM | –
10 | CCCS(=O)(=O)Nc1ccc(F)c(-c2cc3cnc(Nc4cnn(C)c4)nc3n(C)c2=O)c1F | 0.001 µM | 0.0004 µM | inhibition [3]: > 90%; inhibition [4]: > 90%; inhibition [5]: > 90%; inhibition [6]: > 90%; inhibition [7]: > 90%
11 | CCCS(=O)(=O)Nc1ccc(F)c(-c2cc3cnc(NCCCO)nc3n(C)c2=O)c1F | 0.041 µM | – | AUC [9]: 20 µM·h; Papp [10]: > 80 nm/s; Vd [11]: 20 L/kg
12 | CCCS(=O)(=O)Nc1ccc(F)c(-c2cc3ccncc3[nH]2)c1F | – | > 10 µM | –
13 | CCCS(=O)(=O)Nc1ccc(F)c(-c2cc3cnccc3c(=O)n2C)c1F | 0.445 µM | 0.071 µM | –
14 | CCCS(=O)(=O)Nc1ccc(F)c(-c2cc3cnc(NCC4CC4)nc3n(C)c2=O)c1F | 0.027 µM | 0.003 µM | bioavailability [8]: 33%; inhibition in vivo at 30 mg/kg [13]: 74%; inhibition [14]: Active; inhibition in vivo at 30 mg/kg [15]: 97%; AUC [9]: 133 µM·h; Papp [10]: > 80 nm/s; inhibition [16]: > 80%; inhibition [17]: Active; Vd [11]: 0.46 L/kg; clearance [12]: 0.18 L/h/kg; inhibition in vivo at 30 mg/kg [18]: 96%
15 | CCCS(=O)(=O)Nc1ccc(F)c(-c2cc3cncc(Br)c3cn2)c1F | 0.469 µM | 0.072 µM | –
16 | CCCS(=O)(=O)Nc1ccc(F)c(-c2cc3cnccc3n(CCc3ccccc3)c2=O)c1F | 1.16 µM | 0.013 µM | –
17 | CCCS(=O)(=O)Nc1ccc(F)c(-c2ccc3nc(N)ncc3c2)c1 | – | > 10 µM | –
18 | CCCS(=O)(=O)Nc1ccc(F)c(-c2ccc3cc(N)ncc3c2)c1F | – | 0.549 µM | –
19 | CCCS(=O)(=O)Nc1ccc(F)c(-c2cc3cnc(Nc4cccnc4)nc3n(C)c2=O)c1F | 0.003 µM | 0.0005 µM | inhibition [3]: > 90%; inhibition [4]: > 90%; inhibition [5]: > 90%; inhibition [6]: > 90%; inhibition [7]: > 90%
20 | CCCS(=O)(=O)Nc1ccc(F)c(-c2ccc3ccncc3c2)c1F | – | 0.34 µM | –
